Test results: ChEMBL document CHEMBL1141492, “Potent, exceptionally selective, orally bioavailable inhibitors of TNF-alpha Converting Enzyme (TACE): novel 2-substituted-1H-benzo[d]imidazol-1-yl)methyl)benzamide P1' substituents” (Bioorg Med Chem Lett, 2008)

Columns and labels:
[1] = target: 72 kDa type IV collagenase (Homo sapiens, UniProt P08253); assay: Inhibition of MMP2
[2] = target: Disintegrin and metalloproteinase domain-containing protein 17 (Sus scrofa, UniProt O77636); assay: Inhibition of semi purified pig TACE
[3] = target: Matrix metalloproteinase-9 (Homo sapiens, UniProt P14780); assay: Inhibition of MMP9
Blood = assay: Reduction of LPS-induced TNFalpha in human whole blood; type: functional, tissue-based
In short: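 LPS-induced TNF-α production in human whole blood; suppression of TNF-α measured.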

Interstitial collagenase = target: T1, Interstitial collagenase (Homo sapiens, UniProt P03956); assay: Inhibition of MMP1
T1 sequence (P03956 whole entry): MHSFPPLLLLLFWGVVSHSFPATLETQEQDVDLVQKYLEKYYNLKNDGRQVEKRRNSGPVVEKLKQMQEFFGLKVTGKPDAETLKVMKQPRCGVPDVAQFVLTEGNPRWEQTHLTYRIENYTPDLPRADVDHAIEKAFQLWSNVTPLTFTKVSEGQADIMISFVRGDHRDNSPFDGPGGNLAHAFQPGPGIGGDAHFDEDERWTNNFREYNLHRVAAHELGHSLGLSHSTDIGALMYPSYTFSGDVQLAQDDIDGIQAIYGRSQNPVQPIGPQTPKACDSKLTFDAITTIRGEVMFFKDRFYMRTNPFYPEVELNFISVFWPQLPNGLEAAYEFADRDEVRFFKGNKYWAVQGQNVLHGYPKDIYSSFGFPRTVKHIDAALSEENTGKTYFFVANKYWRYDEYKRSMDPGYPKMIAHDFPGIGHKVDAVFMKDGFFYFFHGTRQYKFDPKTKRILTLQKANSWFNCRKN

[4] = Apparent permeability across human Caco-2 cells; type: ADME, cell-based
In short: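 Apparent permeability measured across Caco-2 cell monolayers in the apical-to-basolateral (A→B) direction.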

[5] = Oral bioavailability in Sprague-Dawley rat at 8.0 mg/kg; type: ADME, organism-based; details: in vivo
In short: (§1)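 Discrete or cassette (n-in-1) dosing, given intravenously and orally. Sprague–Dawley rats received 5.0 mg/kg iv and 8.0 mg/kg po; beagle dogs received 2.0 mg/kg iv and 8.0 mg/kg po. Three animals per dosing group; averaged values reported. AUC is reported in nM h.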

[6] = Clearance in Sprague-Dawley rat at 5.0 mg/kg, iv; type: ADME, organism-based; design: dose 5 mg/kg, route intravenous; details: in vivo; in short: as §1
Stromelysin-1 = Stromelysin-1 (Homo sapiens, UniProt P08254); assay: Inhibition of MMP3
[7] = target: Matrix metalloproteinase-15 (Homo sapiens, UniProt P51511); assay: Inhibition of MMP15
In short: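 Ki values against each MMP, each from a single determination.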

Stromelysin-2 = Stromelysin-2 (Homo sapiens, UniProt P09238); assay: Inhibition of MMP10
In short: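 MMP Ki values come from a single determination.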

[8] = target: Matrix metalloproteinase-14 (Homo sapiens, UniProt P50281); assay: Inhibition of MMP14
Matrilysin = target: T2, Matrilysin (Homo sapiens, UniProt P09237); assay: Inhibition of MMP7
T2 sequence (P09237 whole entry): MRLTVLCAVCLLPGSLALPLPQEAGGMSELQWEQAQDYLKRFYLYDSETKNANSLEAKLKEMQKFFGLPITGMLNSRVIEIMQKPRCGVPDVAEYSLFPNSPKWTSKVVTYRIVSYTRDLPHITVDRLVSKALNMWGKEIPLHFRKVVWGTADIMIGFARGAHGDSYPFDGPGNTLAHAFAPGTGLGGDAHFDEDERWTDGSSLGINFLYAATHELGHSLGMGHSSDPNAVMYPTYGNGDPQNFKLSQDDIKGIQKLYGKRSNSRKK

[9] = target: Matrix metalloproteinase-16 (Homo sapiens, UniProt P51512); assay: Inhibition of MMP16
Collagenase 3 = Collagenase 3 (Homo sapiens, UniProt P45452); assay: Inhibition of MMP13
Neutrophil collagenase = Neutrophil collagenase (Homo sapiens, UniProt P22894); assay: Inhibition of MMP8
Chain of Neutrophil collagenase (P22894 whole entry): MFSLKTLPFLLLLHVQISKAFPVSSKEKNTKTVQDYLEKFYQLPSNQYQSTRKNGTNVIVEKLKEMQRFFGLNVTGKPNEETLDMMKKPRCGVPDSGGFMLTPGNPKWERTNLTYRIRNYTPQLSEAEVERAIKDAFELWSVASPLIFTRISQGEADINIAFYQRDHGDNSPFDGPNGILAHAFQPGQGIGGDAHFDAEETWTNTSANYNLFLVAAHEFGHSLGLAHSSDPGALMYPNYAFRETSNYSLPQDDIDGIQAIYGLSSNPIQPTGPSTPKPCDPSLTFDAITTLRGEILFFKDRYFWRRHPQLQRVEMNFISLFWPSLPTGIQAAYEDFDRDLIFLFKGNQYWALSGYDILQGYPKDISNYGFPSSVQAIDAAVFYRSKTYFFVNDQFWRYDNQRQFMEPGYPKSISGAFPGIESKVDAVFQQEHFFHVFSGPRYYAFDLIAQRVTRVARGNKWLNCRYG

Chain of Stromelysin-1 (P08254 whole entry): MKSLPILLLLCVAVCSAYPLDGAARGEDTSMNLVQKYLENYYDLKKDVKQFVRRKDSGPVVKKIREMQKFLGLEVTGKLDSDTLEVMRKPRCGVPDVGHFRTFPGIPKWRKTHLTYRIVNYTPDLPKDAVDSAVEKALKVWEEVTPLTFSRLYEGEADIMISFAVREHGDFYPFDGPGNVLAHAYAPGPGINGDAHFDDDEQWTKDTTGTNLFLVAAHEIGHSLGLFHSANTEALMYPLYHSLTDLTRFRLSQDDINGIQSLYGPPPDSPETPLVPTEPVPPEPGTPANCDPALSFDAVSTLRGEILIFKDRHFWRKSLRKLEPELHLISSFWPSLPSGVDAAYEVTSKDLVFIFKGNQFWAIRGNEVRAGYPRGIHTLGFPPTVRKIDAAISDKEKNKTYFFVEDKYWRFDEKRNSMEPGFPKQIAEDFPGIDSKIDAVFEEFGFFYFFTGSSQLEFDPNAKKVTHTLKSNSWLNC
Chain of Stromelysin-2 (P09238 whole entry): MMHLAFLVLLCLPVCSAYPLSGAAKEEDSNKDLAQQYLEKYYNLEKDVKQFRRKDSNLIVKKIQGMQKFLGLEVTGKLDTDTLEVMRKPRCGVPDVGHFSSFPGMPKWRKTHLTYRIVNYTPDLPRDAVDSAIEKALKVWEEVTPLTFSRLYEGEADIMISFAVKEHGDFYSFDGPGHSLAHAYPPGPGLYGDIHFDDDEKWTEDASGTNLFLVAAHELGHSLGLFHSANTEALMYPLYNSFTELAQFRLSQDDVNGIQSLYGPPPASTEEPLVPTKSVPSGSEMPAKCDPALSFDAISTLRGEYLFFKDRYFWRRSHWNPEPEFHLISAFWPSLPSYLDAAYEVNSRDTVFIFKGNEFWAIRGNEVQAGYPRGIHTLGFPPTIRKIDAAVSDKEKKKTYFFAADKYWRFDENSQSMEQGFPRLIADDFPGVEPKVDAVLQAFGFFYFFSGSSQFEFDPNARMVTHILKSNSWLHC
Chain of 72 kDa type IV collagenase (P08253 whole entry, the tested form may be a part): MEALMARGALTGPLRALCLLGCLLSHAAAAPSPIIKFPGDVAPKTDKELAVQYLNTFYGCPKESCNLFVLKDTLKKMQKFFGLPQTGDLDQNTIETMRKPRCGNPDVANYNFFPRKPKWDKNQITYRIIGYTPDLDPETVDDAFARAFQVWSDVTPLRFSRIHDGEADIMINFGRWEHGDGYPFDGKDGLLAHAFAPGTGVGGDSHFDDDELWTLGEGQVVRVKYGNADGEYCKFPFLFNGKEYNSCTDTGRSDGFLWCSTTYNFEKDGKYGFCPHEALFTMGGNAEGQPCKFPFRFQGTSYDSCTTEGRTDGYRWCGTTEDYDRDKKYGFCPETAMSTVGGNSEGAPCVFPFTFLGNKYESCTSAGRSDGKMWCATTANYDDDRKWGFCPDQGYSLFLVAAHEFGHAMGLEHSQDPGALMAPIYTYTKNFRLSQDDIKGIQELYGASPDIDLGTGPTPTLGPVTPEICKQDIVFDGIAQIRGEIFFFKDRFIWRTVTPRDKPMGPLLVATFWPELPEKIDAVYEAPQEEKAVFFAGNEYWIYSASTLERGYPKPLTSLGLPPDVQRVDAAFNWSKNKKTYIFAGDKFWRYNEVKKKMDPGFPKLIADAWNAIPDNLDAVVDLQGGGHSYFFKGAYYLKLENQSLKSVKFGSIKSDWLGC
Chain of Matrix metalloproteinase-16 (P51512 whole entry): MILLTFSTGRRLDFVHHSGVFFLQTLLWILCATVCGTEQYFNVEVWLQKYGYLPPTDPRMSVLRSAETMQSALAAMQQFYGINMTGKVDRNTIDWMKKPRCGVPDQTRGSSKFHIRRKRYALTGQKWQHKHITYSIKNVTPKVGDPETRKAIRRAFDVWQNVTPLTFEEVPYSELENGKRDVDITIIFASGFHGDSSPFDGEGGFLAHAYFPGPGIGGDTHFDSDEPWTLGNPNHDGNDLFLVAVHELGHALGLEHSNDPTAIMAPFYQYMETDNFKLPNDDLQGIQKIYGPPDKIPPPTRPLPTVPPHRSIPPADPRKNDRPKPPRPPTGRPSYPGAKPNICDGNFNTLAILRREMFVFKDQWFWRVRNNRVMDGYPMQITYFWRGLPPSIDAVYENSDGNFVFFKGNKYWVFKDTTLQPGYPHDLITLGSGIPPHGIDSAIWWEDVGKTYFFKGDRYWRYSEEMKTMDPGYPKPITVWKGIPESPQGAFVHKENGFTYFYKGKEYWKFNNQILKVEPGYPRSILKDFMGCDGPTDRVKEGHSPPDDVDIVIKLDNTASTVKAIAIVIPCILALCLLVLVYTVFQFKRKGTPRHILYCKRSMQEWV
Chain of Disintegrin and metalloproteinase domain-containing protein 17 (O77636 whole entry, the tested form may be a part): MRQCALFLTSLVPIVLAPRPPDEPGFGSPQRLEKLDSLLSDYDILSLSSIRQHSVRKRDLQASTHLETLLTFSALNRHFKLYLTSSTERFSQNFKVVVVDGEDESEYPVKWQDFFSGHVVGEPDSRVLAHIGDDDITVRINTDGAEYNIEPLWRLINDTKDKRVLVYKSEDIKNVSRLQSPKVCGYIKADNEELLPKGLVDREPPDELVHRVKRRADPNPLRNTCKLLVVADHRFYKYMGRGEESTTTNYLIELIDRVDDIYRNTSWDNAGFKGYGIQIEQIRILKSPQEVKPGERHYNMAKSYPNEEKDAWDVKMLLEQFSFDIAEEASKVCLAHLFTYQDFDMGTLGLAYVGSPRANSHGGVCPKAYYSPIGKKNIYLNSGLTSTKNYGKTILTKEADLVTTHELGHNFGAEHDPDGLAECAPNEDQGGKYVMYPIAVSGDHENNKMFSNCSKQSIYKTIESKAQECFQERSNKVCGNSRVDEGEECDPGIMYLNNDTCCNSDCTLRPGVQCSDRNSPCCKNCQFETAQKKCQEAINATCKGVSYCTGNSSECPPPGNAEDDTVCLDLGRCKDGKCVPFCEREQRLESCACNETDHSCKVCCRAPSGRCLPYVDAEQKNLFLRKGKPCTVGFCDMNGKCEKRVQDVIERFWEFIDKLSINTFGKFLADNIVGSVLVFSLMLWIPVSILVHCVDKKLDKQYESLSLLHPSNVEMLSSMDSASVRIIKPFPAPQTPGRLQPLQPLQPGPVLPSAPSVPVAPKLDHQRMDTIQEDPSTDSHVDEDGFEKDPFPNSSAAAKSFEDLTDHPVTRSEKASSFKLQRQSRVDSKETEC
Chain of Matrix metalloproteinase-15 (P51511 whole entry): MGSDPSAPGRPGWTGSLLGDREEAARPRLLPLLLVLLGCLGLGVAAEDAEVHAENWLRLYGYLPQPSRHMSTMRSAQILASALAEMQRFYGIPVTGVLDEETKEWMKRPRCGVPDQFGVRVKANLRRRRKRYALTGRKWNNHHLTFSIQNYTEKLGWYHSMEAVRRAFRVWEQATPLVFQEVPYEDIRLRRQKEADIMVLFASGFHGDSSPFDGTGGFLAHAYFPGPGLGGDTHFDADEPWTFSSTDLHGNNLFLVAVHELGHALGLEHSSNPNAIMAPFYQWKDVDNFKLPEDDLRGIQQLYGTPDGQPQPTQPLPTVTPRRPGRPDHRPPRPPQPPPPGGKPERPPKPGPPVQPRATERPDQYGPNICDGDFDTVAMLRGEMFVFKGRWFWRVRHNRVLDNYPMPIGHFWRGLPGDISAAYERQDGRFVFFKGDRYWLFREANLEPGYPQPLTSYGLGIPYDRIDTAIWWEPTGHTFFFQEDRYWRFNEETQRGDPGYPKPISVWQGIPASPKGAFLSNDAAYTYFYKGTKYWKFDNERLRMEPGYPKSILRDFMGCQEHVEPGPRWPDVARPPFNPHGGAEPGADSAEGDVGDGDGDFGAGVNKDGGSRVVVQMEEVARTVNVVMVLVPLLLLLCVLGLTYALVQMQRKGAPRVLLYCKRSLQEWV
Chain of Matrix metalloproteinase-9 (P14780 whole entry): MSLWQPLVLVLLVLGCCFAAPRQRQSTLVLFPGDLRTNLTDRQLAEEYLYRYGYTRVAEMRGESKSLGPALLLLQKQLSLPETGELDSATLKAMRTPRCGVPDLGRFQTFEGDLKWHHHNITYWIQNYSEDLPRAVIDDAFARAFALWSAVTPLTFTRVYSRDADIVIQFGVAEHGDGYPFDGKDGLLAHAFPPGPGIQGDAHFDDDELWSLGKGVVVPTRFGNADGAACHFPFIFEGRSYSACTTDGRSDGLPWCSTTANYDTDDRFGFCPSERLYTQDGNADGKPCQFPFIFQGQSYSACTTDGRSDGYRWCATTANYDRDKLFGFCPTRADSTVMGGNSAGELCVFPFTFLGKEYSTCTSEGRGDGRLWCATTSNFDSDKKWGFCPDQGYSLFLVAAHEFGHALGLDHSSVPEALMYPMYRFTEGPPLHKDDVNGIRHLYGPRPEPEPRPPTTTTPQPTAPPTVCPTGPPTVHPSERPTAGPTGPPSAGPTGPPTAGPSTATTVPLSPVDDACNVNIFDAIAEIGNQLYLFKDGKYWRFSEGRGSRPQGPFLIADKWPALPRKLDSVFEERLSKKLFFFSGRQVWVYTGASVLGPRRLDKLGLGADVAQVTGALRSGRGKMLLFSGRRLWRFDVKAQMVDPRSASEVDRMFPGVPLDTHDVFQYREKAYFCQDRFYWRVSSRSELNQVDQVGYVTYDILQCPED

| Structure (SMILES) | Ki [1] [nM] | IC50 [2] [nM] | Ki [3] [nM] | IC50 (Blood) [nM] | Ki (Interstitial collagenase) [nM] | Papp [4] [×10⁻⁶ cm/s] | bioavailability [5] [%] | clearance [6] [mL/min/kg] | Ki (Stromelysin-1) [nM] | Ki [7] [nM] | IC50 (Stromelysin-2) [nM] | Ki [8] [nM] | Ki (Matrilysin) [nM] | Ki [9] [nM] | Ki (Collagenase 3) [nM] | Ki (Neutrophil collagenase) [nM] |
| --- | --- | --- | --- | --- | --- | --- | --- | --- | --- | --- | --- | --- | --- | --- | --- | --- |
| CSc1nc2ccccc2n1Cc1ccc([C@]2(N)CCN([C@H](CC(C)C)C(=O)NO)C2=O)cc1 | 302 | 6.2 | 934 | 316 | > 4950 | – | – | – | – | – | – | – | – | – | – | – |
| Cc1nc2ccccc2n1Cc1ccc(C(=O)N[C@@H]2CNC[C@@H]2C(=O)NO)cc1 | > 2130 | 2.6 | > 2130 | 56 | > 2130 | 0.1 | – | – | – | – | – | – | – | – | – | – |
| CC(C)c1nc2ccccc2n1Cc1ccc(C(=O)N[C@@H]2CNC[C@@H]2C(=O)NO)cc1 | > 2130 | 1.6 | > 2130 | 64 | > 2130 | 0.1 | – | – | – | – | – | – | – | – | – | – |
| O=C(N[C@@H]1CCC[C@@H]1C(=O)NO)c1ccc(Cn2c(C3CC3)nc3ccccc32)cc1 | > 3330 | 2.7 | > 2130 | 54 | > 4950 | 2 | 22 | 25 | – | – | – | – | – | – | – | – |
| C#CCN1C[C@H](C(=O)NO)[C@H](NC(=O)c2ccc(Cn3c(C(C)C)nc4ccccc43)cc2)C1 | > 3330 | 1.8 | > 2130 | 137 | > 4950 | 0.1 | 3 | 155 | – | – | – | – | – | – | – | – |
| C#CCN1C[C@H](C(=O)NO)[C@H](NC(=O)c2ccc(Cn3c(C(C)(C)C)nc4ccccc43)cc2)C1 | > 3330 | 2.3 | > 2130 | 317 | > 4950 | 0.4 | 8 | 113 | – | – | – | – | – | – | – | – |
| O=C(N[C@@H]1C[C@@]2(CCCO2)C[C@@H]1C(=O)NO)c1ccc(Cn2c(C3CC3)nc3ccccc32)cc1 | > 3330 | 1.3 | > 2130 | 42 | > 4950 | 0.1 | 14 | 23.3 | – | – | – | – | – | – | – | – |
| CC(C)(F)c1nc2ccccc2n1Cc1ccc(C(=O)N[C@@H]2C[C@@]3(CCCO3)C[C@@H]2C(=O)NO)cc1 | > 3330 | < 1 | > 2130 | 140 | > 4950 | 2.4 | 33 | 40 | – | – | – | – | – | – | – | – |
| CC(C)(F)c1nc2ccccc2n1Cc1ccc(C(=O)N[C@@H]2CCOC[C@@H]2C(=O)NO)cc1 | > 3330 | 2.2 | > 2130 | 153 | > 4950 | 0.3 | 36 | 31.7 | – | – | – | – | – | – | – | – |
| CC(F)(F)c1nc2ccccc2n1Cc1ccc(C(=O)N[C@@H]2CCOC[C@@H]2C(=O)NO)cc1 | > 3330 | 2.6 | > 2130 | 188 | > 4950 | 0.7 | 55 | 20 | – | – | – | – | – | – | – | – |
| O=C(N[C@@H]1COC[C@@H]1C(=O)NO)c1ccc(Cn2c(C(F)(F)F)nc3ccccc32)cc1 | > 3330 | 1 | > 2130 | 102 | > 4950 | 0.1 | 20 | 53.3 | – | – | – | – | – | – | – | – |
| CSc1nc2ccccc2n1Cc1ccc(C(=O)N[C@@H]2CNC[C@@H]2C(=O)NO)cc1 | > 2130 | 1.6 | > 2130 | 34 | > 2130 | 0.2 | – | – | – | – | – | – | – | – | – | – |
| CSc1nc2ccccc2n1Cc1ccc(C(=O)N[C@@H]2CN(C(=O)OC(C)(C)C)C[C@@H]2C(=O)NO)cc1 | > 2130 | < 1 | > 2130 | 62 | > 2130 | 0.2 | – | – | > 4500 | > 7090 | > 10000 | > 5290 | 4080 | > 5450 | > 5030 | – |
| Cc1nc2ccccc2n1Cc1ccc(C(=O)N[C@@H]2CN(C(=O)OC(C)(C)C)C[C@@H]2C(=O)NO)cc1 | > 2130 | 1 | > 2130 | 92 | > 2130 | 0.1 | – | – | 2610 | > 7090 | 1600 | > 5290 | 5860 | > 5550 | > 5030 | – |
| CC(C)c1nc2ccccc2n1Cc1ccc(C(=O)N[C@@H]2CCOC[C@@H]2C(=O)NO)cc1 | > 3330 | 1.6 | > 2130 | 105 | > 4950 | 0.5 | 8 | 63.3 | – | – | – | – | – | – | – | – |
| CC(C)c1nc2ccccc2n1Cc1ccc(C(=O)N[C@@H]2C[C@@]3(CCCO3)C[C@@H]2C(=O)NO)cc1 | > 3330 | 1.1 | > 2130 | 69 | > 4950 | 0.1 | 22 | 115 | – | – | – | – | – | – | – | – |
| CC(C)c1nc2ccccc2n1Cc1ccc(C(=O)N[C@@H]2CCC[C@@H]2C(=O)NO)cc1 | > 3330 | 1 | > 2130 | 65 | > 4950 | 0.1 | 8 | 50 | – | – | – | – | – | – | – | – |
| CC(C)(C)c1nc2ccccc2n1Cc1ccc(C(=O)N[C@@H]2C[C@@]3(CCCO3)C[C@@H]2C(=O)NO)cc1 | > 3330 | 2 | > 2130 | 252 | > 4950 | 1.4 | 29 | 48.3 | – | – | – | – | – | – | – | – |
| CC(C)c1nc2ccccc2n1Cc1ccc(C(=O)N[C@@H]2CN(C(=O)OC(C)(C)C)C[C@@H]2C(=O)NO)cc1 | > 2130 | 1 | > 2130 | 70 | > 2130 | 0.2 | – | – | 3920 | > 7090 | 4600 | > 5290 | 3500 | > 5550 | > 5030 | > 3060 |
